{
  "source": "ChEMBL document CHEMBL1926550",
  "about": "“Synthesis and antibacterial activity of naphthyridone derivatives containing mono/difluoro-methyloxime pyrrolidine scaffolds” (2012)",
  "assay_type_in_all_cases": "functional",
  "key": {"Staphylococcus aureus [1]": {"system": "Staphylococcus aureus", "assay": "Antibacterial activity against methicillin-resistant Staphylococcus aureus 10-1 after 18 hrs by two fold serial dilution method", "conditions": "10-1, 18 h", "summary_of_the_method": "(§1)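 Agar two-fold serial dilution in melted Mueller-Hinton agar, 128 to 0.008 μg/mL. Plates inoculated with 10⁴ cfu, incubated 35 °C for 18 h. MIC taken as lowest concentration giving no visible growth on the plate.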"}, "Escherichia coli [2]": {"system": "Escherichia coli", "assay": "Antibacterial activity against Escherichia coli 10-2 infected KM mouse systemic infection model assessed as decrease in mouse mortality administered orally twice after 1 and 4 hrs post infection measured up to 7 days", "conditions": "10-2, po", "summary_of_the_method": "(§2)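 Strains grown on MH agar at 35 °C for 18 h, suspended in gastric mucin. Male KM mice (19–21 g), groups of 10, infected intraperitoneally with 0.5 mL at 5–10× MLD. Four oral dose levels per drug at 1 and 4 h post infection. Mortality followed 7 days; ED50 with 95% confidence limits by Bliss method.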"}, "Staphylococcus aureus [3]": {"system": "Staphylococcus aureus", "assay": "Antibacterial activity against methicillin-sensitive Staphylococcus aureus 10-3 after 18 hrs by two fold serial dilution method", "conditions": "10-3, 18 h", "summary_of_the_method": "(§3)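 Agar two-fold serial dilution in melted Mueller-Hinton agar, final concentrations 128 down to 0.008 μg/mL. Plates inoculated with 10⁴ cfu and incubated at 35 °C for 18 h. MIC taken as the lowest concentration giving no visible growth on the plate.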"}, "Pseudomonas aeruginosa [4]": {"system": "Pseudomonas aeruginosa", "assay": "Antibacterial activity against Pseudomonas aeruginosa 10-1 after 18 hrs by two fold serial dilution method", "conditions": "10-1, 18 h", "summary_of_the_method": "as §3"}, "Enterococcus faecium [5]": {"system": "Enterococcus faecium", "assay": "Antibacterial activity against Enterococcus faecium 09-2 after 18 hrs by two fold serial dilution method", "conditions": "09-2, 18 h", "summary_of_the_method": "as §3"}, "[6]": {"system": "Staphylococcus epidermidis", "assay": "Antibacterial activity against methicillin-resistant Staphylococcus epidermidis 10-4 infected KM mouse systemic infection model assessed as decrease in mouse mortality administered orally twice after 1 and 4 hrs post infection measured up to 7 days", "conditions": "10-4, po", "summary_of_the_method": "as §2"}, "Klebsiella pneumoniae [7]": {"system": "Klebsiella pneumoniae", "assay": "Antibacterial activity against Klebsiella pneumoniae 09-2 after 18 hrs by two fold serial dilution method", "conditions": "09-2, 18 h", "summary_of_the_method": "as §3"}, "[8]": {"system": "Staphylococcus epidermidis", "assay": "Antibacterial activity against methicillin-resistant Staphylococcus epidermidis 10-1 after 18 hrs by two fold serial dilution method", "conditions": "10-1, 18 h", "summary_of_the_method": "as §1"}, "Pseudomonas aeruginosa [9]": {"system": "Pseudomonas aeruginosa", "assay": "Antibacterial activity against Pseudomonas aeruginosa 10-2 after 18 hrs by two fold serial dilution method", "conditions": "10-2, 18 h", "summary_of_the_method": "as §3"}, "Klebsiella pneumoniae [10]": {"system": "Klebsiella pneumoniae", "assay": "Antibacterial activity against Klebsiella pneumoniae 10-3 after 18 hrs by two fold serial dilution method", "conditions": "10-3, 18 h", "summary_of_the_method": "as §3"}, "Klebsiella pneumoniae [11]": {"system": "Klebsiella pneumoniae", "assay": "Antibacterial activity against Klebsiella pneumoniae 10-3 infected KM mouse systemic infection model assessed as decrease in mouse mortality administered orally twice after 1 and 4 hrs post infection measured up to 7 days", "conditions": "10-3, po", "summary_of_the_method": "as §2"}, "Staphylococcus aureus [12]": {"system": "Staphylococcus aureus", "assay": "Antibacterial activity against methicillin-sensitive Staphylococcus aureus 10-1 after 18 hrs by two fold serial dilution method", "conditions": "10-1, 18 h", "summary_of_the_method": "as §3"}, "Staphylococcus aureus [13]": {"system": "Staphylococcus aureus", "assay": "Antibacterial activity against methicillin-sensitive Staphylococcus aureus 10-2 after 18 hrs by two fold serial dilution method", "conditions": "10-2, 18 h", "summary_of_the_method": "as §3"}, "Enterococcus faecium [14]": {"system": "Enterococcus faecium", "assay": "Antibacterial activity against Enterococcus faecium 09-4 after 18 hrs by two fold serial dilution method", "conditions": "09-4, 18 h", "summary_of_the_method": "as §3"}, "Staphylococcus aureus [15]": {"system": "Staphylococcus aureus", "assay": "Antibacterial activity against methicillin-sensitive Staphylococcus aureus 10-5 after 18 hrs by two fold serial dilution method", "conditions": "10-5, 18 h", "summary_of_the_method": "as §3"}, "[16]": {"system": "Staphylococcus epidermidis", "assay": "Antibacterial activity against methicillin-sensitive Staphylococcus epidermidis 10-2 after 18 hrs by two fold serial dilution method", "conditions": "10-2, 18 h", "summary_of_the_method": "as §3"}, "Enterococcus faecium [17]": {"system": "Enterococcus faecium", "assay": "Antibacterial activity against Enterococcus faecium 09-5 after 18 hrs by two fold serial dilution method", "conditions": "09-5, 18 h", "summary_of_the_method": "as §3"}, "Streptococcus pneumoniae": {"system": "Streptococcus pneumoniae", "assay": "Antibacterial activity against Streptococcus pneumoniae 10-1 after 18 hrs by two fold serial dilution method", "conditions": "10-1, 18 h", "summary_of_the_method": "as §3"}, "[18]": {"system": "Staphylococcus epidermidis", "assay": "Antibacterial activity against methicillin-resistant Staphylococcus epidermidis 10-4 after 18 hrs by two fold serial dilution method", "conditions": "10-4, 18 h", "summary_of_the_method": "as §1"}, "Enterococcus faecalis [19]": {"system": "Enterococcus faecalis", "assay": "Antibacterial activity against Enterococcus faecalis 09-2 after 18 hrs by two fold serial dilution method", "conditions": "09-2, 18 h", "summary_of_the_method": "as §3"}, "Staphylococcus aureus [20]": {"system": "Staphylococcus aureus", "assay": "Antibacterial activity against methicillin-sensitive Staphylococcus aureus 10-4 after 18 hrs by two fold serial dilution method", "conditions": "10-4, 18 h", "summary_of_the_method": "as §3"}, "Staphylococcus aureus [21]": {"system": "Staphylococcus aureus", "assay": "Antibacterial activity against Staphylococcus aureus ATCC 25923 after 18 hrs by two fold serial dilution method", "conditions": "ATCC 25923, 18 h", "summary_of_the_method": "as §3"}, "[22]": {"system": "Staphylococcus epidermidis", "assay": "Antibacterial activity against methicillin-sensitive Staphylococcus epidermidis 10-1 after 18 hrs by two fold serial dilution method", "conditions": "10-1, 18 h", "summary_of_the_method": "as §3"}, "Klebsiella pneumoniae [23]": {"system": "Klebsiella pneumoniae", "assay": "Antibacterial activity against Klebsiella pneumoniae 10-1 after 18 hrs by two fold serial dilution method", "conditions": "10-1, 18 h", "summary_of_the_method": "as §3"}, "Enterococcus faecium [24]": {"system": "Enterococcus faecium", "assay": "Antibacterial activity against Enterococcus faecium 09-3 after 18 hrs by two fold serial dilution method", "conditions": "09-3, 18 h", "summary_of_the_method": "as §3"}, "Enterococcus faecium [25]": {"system": "Enterococcus faecium", "assay": "Antibacterial activity against Enterococcus faecium 09-6 after 18 hrs by two fold serial dilution method", "conditions": "09-6, 18 h", "summary_of_the_method": "as §3"}, "Staphylococcus aureus [26]": {"system": "Staphylococcus aureus", "assay": "Antibacterial activity against methicillin-resistant Staphylococcus aureus 10-3 after 18 hrs by two fold serial dilution method", "conditions": "10-3, 18 h", "summary_of_the_method": "as §1"}, "Staphylococcus aureus [27]": {"system": "Staphylococcus aureus", "assay": "Antibacterial activity against methicillin-resistant Staphylococcus aureus 10-4 after 18 hrs by two fold serial dilution method", "conditions": "10-4, 18 h", "summary_of_the_method": "as §1"}, "[28]": {"system": "Staphylococcus epidermidis", "assay": "Antibacterial activity against methicillin-resistant Staphylococcus epidermidis 10-2 after 18 hrs by two fold serial dilution method", "conditions": "10-2, 18 h", "summary_of_the_method": "as §1"}, "Staphylococcus aureus [29]": {"system": "Staphylococcus aureus", "assay": "Antibacterial activity against methicillin-resistant Staphylococcus aureus 10-2 infected KM mouse systemic infection model assessed as decrease in mouse mortality administered orally twice after 1 and 4 hrs post infection measured up to 7 days", "conditions": "10-2, po", "summary_of_the_method": "as §2"}, "Pseudomonas aeruginosa [30]": {"system": "Pseudomonas aeruginosa", "assay": "Antibacterial activity against Pseudomonas aeruginosa 10-1 infected KM mouse systemic infection model assessed as decrease in mouse mortality administered orally twice after 1 and 4 hrs post infection measured up to 7 days", "conditions": "10-1, po", "summary_of_the_method": "as §2"}, "Enterococcus faecium [31]": {"system": "Enterococcus faecium", "assay": "Antibacterial activity against Enterococcus faecium 09-1 after 18 hrs by two fold serial dilution method", "conditions": "09-1, 18 h", "summary_of_the_method": "as §3"}, "Enterococcus faecalis [32]": {"system": "Enterococcus faecalis", "assay": "Antibacterial activity against Enterococcus faecalis 09-1 after 18 hrs by two fold serial dilution method", "conditions": "09-1, 18 h", "summary_of_the_method": "as §3"}, "Escherichia coli [33]": {"system": "Escherichia coli", "assay": "Antibacterial activity against Escherichia coli 09-3 after 18 hrs by two fold serial dilution method", "conditions": "09-3, 18 h", "summary_of_the_method": "as §3"}},
  "data": [
    {"smiles": "O=C(O)c1cn(C2CC2)c2cc(N3CCNCC3)c(F)cc2c1=O", "note": "[CIPROFLOXACIN]", "values": [
      {"measurement": "MIC", "setting": "Staphylococcus aureus [1]", "result": "> 128", "unit": "µg/mL"},
      {"measurement": "ED50", "setting": "Escherichia coli [2]", "result": 4, "unit": "mg/kg"},
      {"measurement": "MIC", "setting": "Staphylococcus aureus [3]", "result": 0.06, "unit": "µg/mL"},
      {"measurement": "MIC", "setting": "Pseudomonas aeruginosa [4]", "result": 0.06, "unit": "µg/mL"},
      {"measurement": "MIC", "setting": "Enterococcus faecium [5]", "result": "> 128", "unit": "µg/mL"},
      {"measurement": "ED50", "setting": "[6]", "result": 24.5, "unit": "mg/kg"},
      {"measurement": "MIC", "setting": "Klebsiella pneumoniae [7]", "result": 32, "unit": "µg/mL"},
      {"measurement": "MIC", "setting": "[8]", "result": 16, "unit": "µg/mL"},
      {"measurement": "MIC", "setting": "Pseudomonas aeruginosa [9]", "result": "> 128", "unit": "µg/mL"},
      {"measurement": "MIC", "setting": "Klebsiella pneumoniae [10]", "result": 0.25, "unit": "µg/mL"},
      {"measurement": "ED50", "setting": "Klebsiella pneumoniae [11]", "result": 87.5, "unit": "mg/kg"},
      {"measurement": "MIC", "setting": "Staphylococcus aureus [12]", "result": 0.015, "unit": "µg/mL"},
      {"measurement": "MIC", "setting": "Staphylococcus aureus [13]", "result": 64, "unit": "µg/mL"},
      {"measurement": "MIC", "setting": "Enterococcus faecium [14]", "result": 0.5, "unit": "µg/mL"},
      {"measurement": "MIC", "setting": "Staphylococcus aureus [15]", "result": 0.03, "unit": "µg/mL"},
      {"measurement": "MIC", "setting": "[16]", "result": 64, "unit": "µg/mL"},
      {"measurement": "MIC", "setting": "Enterococcus faecium [17]", "result": 64, "unit": "µg/mL"},
      {"measurement": "MIC", "setting": "Streptococcus pneumoniae", "result": 0.03, "unit": "µg/mL"},
      {"measurement": "MIC", "setting": "[18]", "result": 8, "unit": "µg/mL"},
      {"measurement": "MIC", "setting": "Enterococcus faecalis [19]", "result": 64, "unit": "µg/mL"},
      {"measurement": "MIC", "setting": "Staphylococcus aureus [20]", "result": 0.06, "unit": "µg/mL"},
      {"measurement": "MIC", "setting": "Staphylococcus aureus [21]", "result": 0.25, "unit": "µg/mL"},
      {"measurement": "MIC", "setting": "[22]", "result": 8, "unit": "µg/mL"},
      {"measurement": "MIC", "setting": "Klebsiella pneumoniae [23]", "result": 0.06, "unit": "µg/mL"},
      {"measurement": "MIC", "setting": "Enterococcus faecium [24]", "result": 128, "unit": "µg/mL"},
      {"measurement": "MIC", "setting": "Enterococcus faecium [25]", "result": 0.5, "unit": "µg/mL"},
      {"measurement": "MIC", "setting": "Staphylococcus aureus [26]", "result": "> 128", "unit": "µg/mL"},
      {"measurement": "MIC", "setting": "Staphylococcus aureus [27]", "result": "> 128", "unit": "µg/mL"},
      {"measurement": "MIC", "setting": "[28]", "result": 8, "unit": "µg/mL"},
      {"measurement": "ED50", "setting": "Staphylococcus aureus [29]", "result": 15.9, "unit": "mg/kg"},
      {"measurement": "ED50", "setting": "Pseudomonas aeruginosa [30]", "result": 111, "unit": "mg/kg"},
      {"measurement": "MIC", "setting": "Enterococcus faecium [31]", "result": "> 128", "unit": "µg/mL"},
      {"measurement": "MIC", "setting": "Enterococcus faecalis [32]", "result": 64, "unit": "µg/mL"},
      {"measurement": "MIC", "setting": "Escherichia coli [33]", "result": 64, "unit": "µg/mL"}
    ]}
  ]
}
